# Measurements as given in ChEMBL document CHEMBL3526048, “In vitro metabolism of rivoglitazone, a novel peroxisome proliferator-activated receptor γ agonist, in rat, monkey, and human liver microsomes and freshly isolated hepatocytes” (Drug Metab Dispos, 2011).
# How the values were obtained:
# Cytochrome P450 2D6 = Cytochrome P450 2D6 (Homo sapiens, UniProt P10635); assay: (§1) Activity of human CYP2D6 expressed in microsomes isolated from baculovirus infected insect cell assessed as enzyme-mediated 2-mercapto-3-(4-((6-methoxy-1-methyl-1H-benzo[d]imidazol-2-yl)methoxy)phenyl)propanamide formation at 20 uM after 2 hrs by radio-HPLC/LC-MS/MS analysis in presence of NADPH-generating system and NADPH-generating system/SAM; type: ADME
# Cytochrome P450 2D6, sequence (P10635 whole entry): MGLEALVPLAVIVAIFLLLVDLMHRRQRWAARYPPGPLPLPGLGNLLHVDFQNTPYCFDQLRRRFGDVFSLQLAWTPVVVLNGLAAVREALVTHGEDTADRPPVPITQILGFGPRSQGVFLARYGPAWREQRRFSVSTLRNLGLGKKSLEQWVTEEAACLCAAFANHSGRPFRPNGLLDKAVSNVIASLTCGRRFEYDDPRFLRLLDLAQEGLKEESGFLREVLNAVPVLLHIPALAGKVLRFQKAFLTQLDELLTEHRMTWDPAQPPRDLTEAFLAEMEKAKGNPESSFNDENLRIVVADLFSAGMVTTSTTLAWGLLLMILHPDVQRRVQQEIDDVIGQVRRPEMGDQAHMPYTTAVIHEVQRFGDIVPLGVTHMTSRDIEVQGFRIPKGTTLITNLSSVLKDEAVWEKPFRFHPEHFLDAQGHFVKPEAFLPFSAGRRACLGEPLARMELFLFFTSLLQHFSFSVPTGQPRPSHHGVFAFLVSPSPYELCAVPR
# Cytochrome P450 2C8 = target: T1, Cytochrome P450 2C8 (Homo sapiens, UniProt P10632); assay: (§2) Activity of human CYP2C8 expressed in microsomes isolated from baculovirus infected insect cell assessed as enzyme-mediated 5-(4-((6-methoxy-1H-benzo[d]imidazol-2-yl)methoxy)benzyl)thiazolidine-2,4-dione formation at 20 uM after 2 hrs by radio-HPLC/LC-MS/MS analysis in presence of NADPH-generating system and NADPH-generating system/SAM; type: ADME
# T1 sequence (P10632 whole entry): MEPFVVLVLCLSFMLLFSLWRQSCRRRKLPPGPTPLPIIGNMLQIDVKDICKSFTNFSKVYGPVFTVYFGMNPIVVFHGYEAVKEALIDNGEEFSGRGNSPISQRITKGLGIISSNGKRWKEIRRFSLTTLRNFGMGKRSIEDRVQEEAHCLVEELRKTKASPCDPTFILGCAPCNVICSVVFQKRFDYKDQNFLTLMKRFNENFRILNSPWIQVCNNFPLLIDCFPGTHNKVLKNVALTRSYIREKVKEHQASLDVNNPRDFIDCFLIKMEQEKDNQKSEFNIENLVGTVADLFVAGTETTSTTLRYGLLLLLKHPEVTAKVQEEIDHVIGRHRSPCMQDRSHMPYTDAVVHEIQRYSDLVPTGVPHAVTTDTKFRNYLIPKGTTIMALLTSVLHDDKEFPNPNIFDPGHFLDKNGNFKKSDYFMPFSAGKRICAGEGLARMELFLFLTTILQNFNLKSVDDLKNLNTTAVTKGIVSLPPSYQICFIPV
# Procedure, shortened: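 Baculovirus/insect-cell microsomes expressing single human CYPs, 1 mg/ml protein, with 50 mM potassium phosphate (pH 7.4) or 100 mM Tris-HCl (pH 7.5). NADPH-generating system: 2 mM NADP⁺, 20 mM glucose 6-phosphate, 2 units/ml G6PDH, 10 mM MgCl₂. [¹⁴C]rivoglitazone at 20 μM, 2 h at 37°C with shaking. Control used insect-cell control supersomes. Stopped with acetonitrile; supernatant concentrated under nitrogen; metabolites analysed by radio-HPLC, LC-MS and LC-MS/MS.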
# Cytochrome P450 2C19 = Cytochrome P450 2C19 (Homo sapiens, UniProt P33261); assay: Activity of human CYP2C19 expressed in microsomes isolated from baculovirus infected insect cell assessed as enzyme-mediated 3-(4-((6-methoxy-1-methyl-1H-benzo[d]imidazol-2-yl)methoxy)phenyl)-2-(methylsulfinyl)propanamide formation at 20 uM after 2 hrs by radio-HPLC/LC-MS/MS analysis in presence of NADPH-generating system/SAM; type: ADME
# Cytochrome P450 2C19, sequence (P33261 whole entry): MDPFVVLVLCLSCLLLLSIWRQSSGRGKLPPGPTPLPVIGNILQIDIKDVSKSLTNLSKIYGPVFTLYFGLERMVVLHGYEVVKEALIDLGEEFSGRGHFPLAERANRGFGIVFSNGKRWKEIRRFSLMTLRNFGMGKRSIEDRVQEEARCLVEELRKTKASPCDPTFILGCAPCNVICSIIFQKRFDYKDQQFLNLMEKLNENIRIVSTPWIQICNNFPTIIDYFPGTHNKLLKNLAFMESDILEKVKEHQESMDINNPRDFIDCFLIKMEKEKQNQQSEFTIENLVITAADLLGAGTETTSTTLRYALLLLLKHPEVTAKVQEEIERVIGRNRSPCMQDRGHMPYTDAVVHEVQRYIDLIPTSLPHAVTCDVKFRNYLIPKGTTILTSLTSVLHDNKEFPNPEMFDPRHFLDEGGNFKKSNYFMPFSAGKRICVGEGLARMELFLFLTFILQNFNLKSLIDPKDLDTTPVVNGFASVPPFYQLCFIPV
# Cytochrome P450 3A5 = Cytochrome P450 3A5 (Homo sapiens, UniProt P20815); assay: as §2, with “CYP3A5” for “CYP2C8”; type: ADME
# Cytochrome P450 3A5, sequence (P20815 whole entry): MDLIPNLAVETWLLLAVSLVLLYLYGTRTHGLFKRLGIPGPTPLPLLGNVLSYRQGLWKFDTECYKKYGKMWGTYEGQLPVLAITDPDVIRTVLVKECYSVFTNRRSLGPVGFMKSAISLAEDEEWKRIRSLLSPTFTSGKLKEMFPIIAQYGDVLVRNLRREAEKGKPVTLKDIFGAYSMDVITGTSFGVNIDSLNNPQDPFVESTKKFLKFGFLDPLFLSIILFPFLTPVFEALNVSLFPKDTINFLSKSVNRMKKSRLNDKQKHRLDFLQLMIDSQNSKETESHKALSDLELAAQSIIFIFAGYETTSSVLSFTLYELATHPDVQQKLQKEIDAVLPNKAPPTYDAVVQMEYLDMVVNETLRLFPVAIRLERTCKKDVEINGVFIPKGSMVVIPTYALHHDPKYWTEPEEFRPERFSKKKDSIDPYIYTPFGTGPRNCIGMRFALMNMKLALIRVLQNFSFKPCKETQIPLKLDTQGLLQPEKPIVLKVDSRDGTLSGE
# Procedure, shortened: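 cDNA-expressed human CYP3A5 in baculovirus-insect-cell microsomes (1 mg/ml protein) was incubated with [¹⁴C]rivoglitazone (20 μM) in 50 mM potassium phosphate (pH 7.4) or 100 mM Tris-HCl (pH 7.5). NADPH-generating system: 2 mM NADP⁺, 20 mM glucose 6-phosphate, 2 units/ml G6PDH, 10 mM MgCl₂. Incubation ran 2 h at 37°C with shaking; insect-cell control supersomes served as control. Acetonitrile stop, supernatant concentrated, then radio-HPLC, LC-MS and LC-MS/MS.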
# [1] = target: T2, UDP-glucuronosyltransferase 2B7 (Homo sapiens, UniProt P16662); assay: Activity of human UGT2B7 expressed in microsomes isolated from baculovirus infected insect cell assessed as enzyme-mediated (2S,3S,4S,5R,6R)-6-((1-carboxy-2-(4-((6-methoxy-1-methyl-1H-benzo[d]imidazol-2-yl)methoxy)phenyl)ethylthio)carbonylamino)-3,4,5-trihydroxytetrahydro-2H-pyran-2-carboxylic acid formation at 20 uM after 4 hrs by radio-HPLC/LC-MS/MS analysis in presence of NADPH-generating system/SAM; type: ADME
# T2 sequence (P16662 whole entry): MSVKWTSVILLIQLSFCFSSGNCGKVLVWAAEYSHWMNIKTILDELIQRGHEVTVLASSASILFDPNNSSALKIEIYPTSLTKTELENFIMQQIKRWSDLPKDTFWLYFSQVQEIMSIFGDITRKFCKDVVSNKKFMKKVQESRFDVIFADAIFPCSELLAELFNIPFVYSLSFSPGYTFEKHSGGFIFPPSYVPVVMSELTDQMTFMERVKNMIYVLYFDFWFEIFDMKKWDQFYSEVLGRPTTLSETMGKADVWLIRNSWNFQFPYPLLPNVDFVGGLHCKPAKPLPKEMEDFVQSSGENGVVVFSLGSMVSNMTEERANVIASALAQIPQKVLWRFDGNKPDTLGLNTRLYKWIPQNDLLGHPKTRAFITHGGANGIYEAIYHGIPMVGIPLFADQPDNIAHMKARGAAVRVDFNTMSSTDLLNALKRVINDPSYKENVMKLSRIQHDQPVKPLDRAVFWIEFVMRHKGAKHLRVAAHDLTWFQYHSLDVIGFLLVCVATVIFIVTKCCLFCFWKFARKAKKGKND
# [2] = target: T3, UDP-glucuronosyltransferase 1A3 (Homo sapiens, UniProt P35503); assay: as §1, with “human UGT1A3” for “human CYP2D6”, “after 4” for “after 2”, “system/SAM in presence of UDPGA and UDPGA/SAM” for “system/SAM”; type: ADME
# T3 sequence (P35503 whole entry): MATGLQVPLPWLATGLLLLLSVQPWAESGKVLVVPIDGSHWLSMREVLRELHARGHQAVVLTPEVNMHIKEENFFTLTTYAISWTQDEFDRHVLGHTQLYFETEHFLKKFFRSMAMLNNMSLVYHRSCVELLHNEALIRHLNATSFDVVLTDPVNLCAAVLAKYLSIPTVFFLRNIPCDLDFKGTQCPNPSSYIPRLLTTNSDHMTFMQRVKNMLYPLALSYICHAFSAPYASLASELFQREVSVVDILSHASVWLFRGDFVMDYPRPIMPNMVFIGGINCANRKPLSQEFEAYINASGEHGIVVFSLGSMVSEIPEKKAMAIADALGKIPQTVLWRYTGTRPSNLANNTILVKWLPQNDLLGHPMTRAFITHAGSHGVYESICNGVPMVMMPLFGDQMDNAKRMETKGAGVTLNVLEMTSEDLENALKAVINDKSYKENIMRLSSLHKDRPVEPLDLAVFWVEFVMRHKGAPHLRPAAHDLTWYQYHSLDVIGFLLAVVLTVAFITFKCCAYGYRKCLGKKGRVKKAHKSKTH
# Liver microsome = assay: Drug metabolism in human liver microsomes assessed as formation of (2S,3S,4S,5R,6R)-3,4,5-trihydroxy-6-(5-(4-((6-methoxy-1-methyl-1H-benzo[d]imidazol-2-yl)methoxy)benzyl)-2,4-dioxothiazolidin-3-yl)tetrahydro-2H-pyran-2-carboxylic acid at 20 uM after 4 hrs by radio-HPLC/LC-MS/MS analysis in presence of UDPGA and UDPGA/SAM; type: ADME
# Hepatocyte = assay: Drug level in human hepatocytes treated with [14C]-rivoglitazone at 30 uM after 3 hrs by radio-HPLC/LC-MS/MS analysis in presence of UDPGA, UDPGA/SAM and NADPH-generating system; type: ADME, cell-based
Drug metabolism (Cytochrome P450 2D6),Drug metabolism (Cytochrome P450 2C8),Drug metabolism (Cytochrome P450 2C19),Drug metabolism (Cytochrome P450 3A5),Drug metabolism [1],Drug metabolism [2],Drug metabolism (Liver microsome),Drug metabolism (Hepatocyte),SMILES
metabolite_detected,metabolite_detected,metabolite_not_detected,metabolite_detected,metabolite_detected,metabolite_not_detected,metabolite_detected,,COc1ccc2nc(COc3ccc(C[14CH]4SC(=O)NC4=O)cc3)n(C)c2c1.Cl (racemic)
,,,,,,,metabolite_not_detected,COc1ccc2nc(COc3ccc(CC(S)C(=O)O)cc3)n(C)c2c1 (stereo not drawn)
